Results published in ChEMBL document CHEMBL1140191, “Lynamicins A-E, chlorinated bisindole pyrrole antibiotics from a novel marine actinomycete” (J Nat Prod, 2008).
≈ marks a conversion by molar mass, not a printed value.

These compounds were tested on Staphylococcus aureus (assay: Antibacterial activity against methicillin-sensitive Staphylococcus aureus ATCC 29213 after 14 to 16 hrs by serial microbroth dilution method).
Format: functional
Method in brief: (§1)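 NCCLS broth microdilution in cation-adjusted Mueller-Hinton broth, no CO2 incubation. Final inoculum about 5 × 10^5 cfu/mL. Plates held at 35 °C for 14-16 h. MIC read as the lowest concentration with no visible bacterial growth.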

Compound | MIC [µM]
COC(=O)c1[nH]c(C(=O)OC)c(-c2c[nH]c3ccc(Cl)cc23)c1-c1c[nH]c2ccc(Cl)cc12 [LYNAMICIN D] | 6.2 (≈ 2.99 µg/mL)
COC(=O)c1[nH]cc(-c2c[nH]c3cc(Cl)c(Cl)cc23)c1-c1c[nH]c2ccc(Cl)cc12 [LYNAMICIN B] | 1.8 (≈ 0.826 µg/mL)
Clc1cc2[nH]cc(-c3c[nH]cc3-c3c[nH]c4cc(Cl)c(Cl)cc34)c2cc1Cl [LYNAMICIN C] | 2.5 (≈ 1.09 µg/mL)
COC(=O)c1[nH]cc(-c2c[nH]c3ccc(Cl)cc23)c1-c1c[nH]c2ccc(Cl)cc12 [LYNAMICIN A] | 4.3 (≈ 1.82 µg/mL)
COC(=O)c1[nH]c(C(=O)OC)c(-c2c[nH]c3ccc(Cl)cc23)c1-c1c[nH]c2ccccc12 [LYNAMICIN E] | > 45

What follows are compounds tested on Staphylococcus aureus (assay: Antibacterial activity against methicillin-resistant Staphylococcus aureus ATCC 43300 after 14 to 16 hrs by serial microbroth dilution method).
Format: functional
Method in brief: (§2)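 Broth microdilution MIC per NCCLS standards in cation-adjusted Mueller-Hinton broth, without CO2. Final inoculum approximately 5 × 10^5 cfu/mL. Incubated 35 °C for 14-16 h. MIC taken as the lowest drug concentration preventing visible growth.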

Compound | MIC [µM]
COC(=O)c1[nH]c(C(=O)OC)c(-c2c[nH]c3ccc(Cl)cc23)c1-c1c[nH]c2ccc(Cl)cc12 [LYNAMICIN D] | 6.2 (≈ 2.99 µg/mL)
COC(=O)c1[nH]cc(-c2c[nH]c3cc(Cl)c(Cl)cc23)c1-c1c[nH]c2ccc(Cl)cc12 [LYNAMICIN B] | 2.2 (≈ 1.01 µg/mL)
Clc1cc2[nH]cc(-c3c[nH]cc3-c3c[nH]c4cc(Cl)c(Cl)cc34)c2cc1Cl [LYNAMICIN C] | 3.5 (≈ 1.52 µg/mL)
COC(=O)c1[nH]cc(-c2c[nH]c3ccc(Cl)cc23)c1-c1c[nH]c2ccc(Cl)cc12 [LYNAMICIN A] | 4.7 (≈ 1.99 µg/mL)
COC(=O)c1[nH]c(C(=O)OC)c(-c2c[nH]c3ccc(Cl)cc23)c1-c1c[nH]c2ccccc12 [LYNAMICIN E] | 27 (≈ 12.1 µg/mL)

What follows are compounds tested on Staphylococcus epidermidis (assay: Antibacterial activity against multi drug-resistant Staphylococcus epidermidis ATCC 700578 after 14 to 16 hrs by serial microbroth dilution method).
Format: functional
Method in brief: as §2

Compound | MIC [µM]
COC(=O)c1[nH]c(C(=O)OC)c(-c2c[nH]c3ccc(Cl)cc23)c1-c1c[nH]c2ccc(Cl)cc12 [LYNAMICIN D] | 8.3 (≈ 4 µg/mL)
COC(=O)c1[nH]cc(-c2c[nH]c3cc(Cl)c(Cl)cc23)c1-c1c[nH]c2ccc(Cl)cc12 [LYNAMICIN B] | 2.2 (≈ 1.01 µg/mL)
Clc1cc2[nH]cc(-c3c[nH]cc3-c3c[nH]c4cc(Cl)c(Cl)cc34)c2cc1Cl [LYNAMICIN C] | 2.3 (≈ 1 µg/mL)
COC(=O)c1[nH]cc(-c2c[nH]c3ccc(Cl)cc23)c1-c1c[nH]c2ccc(Cl)cc12 [LYNAMICIN A] | 9.5 (≈ 4.03 µg/mL)
COC(=O)c1[nH]c(C(=O)OC)c(-c2c[nH]c3ccc(Cl)cc23)c1-c1c[nH]c2ccccc12 [LYNAMICIN E] | 45 (≈ 20.2 µg/mL)

Each compound was assayed on Staphylococcus epidermidis (assay: Antibacterial activity against multi drug-resistant Staphylococcus epidermidis ATCC 700582 after 14 to 16 hrs by serial microbroth dilution method).
Format: functional
Method in brief: as §2

Compound | MIC [µM]
COC(=O)c1[nH]c(C(=O)OC)c(-c2c[nH]c3ccc(Cl)cc23)c1-c1c[nH]c2ccc(Cl)cc12 [LYNAMICIN D] | 8.3 (≈ 4 µg/mL)
COC(=O)c1[nH]cc(-c2c[nH]c3cc(Cl)c(Cl)cc23)c1-c1c[nH]c2ccc(Cl)cc12 [LYNAMICIN B] | 2.2 (≈ 1.01 µg/mL)
Clc1cc2[nH]cc(-c3c[nH]cc3-c3c[nH]c4cc(Cl)c(Cl)cc34)c2cc1Cl [LYNAMICIN C] | 2.3 (≈ 1 µg/mL)
COC(=O)c1[nH]cc(-c2c[nH]c3ccc(Cl)cc23)c1-c1c[nH]c2ccc(Cl)cc12 [LYNAMICIN A] | 9.5 (≈ 4.03 µg/mL)
COC(=O)c1[nH]c(C(=O)OC)c(-c2c[nH]c3ccc(Cl)cc23)c1-c1c[nH]c2ccccc12 [LYNAMICIN E] | > 72

These compounds were tested on Streptococcus pneumoniae (assay: Antibacterial activity against penicillin-sensitive Streptococcus pneumoniae ATCC 49619 after 14 to 16 hrs).
Format: functional
Method in brief: (§3)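 Serial microbroth dilution MIC per NCCLS in cation-adjusted Mueller-Hinton broth II with lysed horse blood. Incubated in a CO2 incubator at 35 °C for 14-16 h. Final inoculum approximately 5 × 10^5 cfu/mL. MIC read as the lowest concentration with no visible growth.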

Compound | MIC [µM]
COC(=O)c1[nH]c(C(=O)OC)c(-c2c[nH]c3ccc(Cl)cc23)c1-c1c[nH]c2ccc(Cl)cc12 [LYNAMICIN D] | 50 (≈ 24.1 µg/mL)
COC(=O)c1[nH]cc(-c2c[nH]c3cc(Cl)c(Cl)cc23)c1-c1c[nH]c2ccc(Cl)cc12 [LYNAMICIN B] | 18 (≈ 8.26 µg/mL)
Clc1cc2[nH]cc(-c3c[nH]cc3-c3c[nH]c4cc(Cl)c(Cl)cc34)c2cc1Cl [LYNAMICIN C] | 46 (≈ 20 µg/mL)
COC(=O)c1[nH]cc(-c2c[nH]c3ccc(Cl)cc23)c1-c1c[nH]c2ccc(Cl)cc12 [LYNAMICIN A] | 57 (≈ 24.2 µg/mL)
COC(=O)c1[nH]c(C(=O)OC)c(-c2c[nH]c3ccc(Cl)cc23)c1-c1c[nH]c2ccccc12 [LYNAMICIN E] | > 72

These compounds were tested on Streptococcus pneumoniae (assay: Antibacterial activity against penicillin-resistant Streptococcus pneumoniae ATCC 51915after 14 to 16 hrs).
Format: functional
Method in brief: as §3

Compound | MIC [µM]
COC(=O)c1[nH]c(C(=O)OC)c(-c2c[nH]c3ccc(Cl)cc23)c1-c1c[nH]c2ccc(Cl)cc12 [LYNAMICIN D] | 42 (≈ 20.3 µg/mL)
COC(=O)c1[nH]cc(-c2c[nH]c3cc(Cl)c(Cl)cc23)c1-c1c[nH]c2ccc(Cl)cc12 [LYNAMICIN B] | 18 (≈ 8.26 µg/mL)
Clc1cc2[nH]cc(-c3c[nH]cc3-c3c[nH]c4cc(Cl)c(Cl)cc34)c2cc1Cl [LYNAMICIN C] | 46 (≈ 20 µg/mL)
COC(=O)c1[nH]cc(-c2c[nH]c3ccc(Cl)cc23)c1-c1c[nH]c2ccc(Cl)cc12 [LYNAMICIN A] | 57 (≈ 24.2 µg/mL)
COC(=O)c1[nH]c(C(=O)OC)c(-c2c[nH]c3ccc(Cl)cc23)c1-c1c[nH]c2ccccc12 [LYNAMICIN E] | > 72

Each compound was assayed on Enterococcus faecalis (assay: Antibacterial activity against vancomycin-sensitive Enterococcus faecalis ATCC 29212 after 14 to 16 hrs by serial microbroth dilution method).
Format: functional
Method in brief: as §1

Compound | MIC [µM]
COC(=O)c1[nH]c(C(=O)OC)c(-c2c[nH]c3ccc(Cl)cc23)c1-c1c[nH]c2ccc(Cl)cc12 [LYNAMICIN D] | 17 (≈ 8.2 µg/mL)
COC(=O)c1[nH]cc(-c2c[nH]c3cc(Cl)c(Cl)cc23)c1-c1c[nH]c2ccc(Cl)cc12 [LYNAMICIN B] | 3.3 (≈ 1.51 µg/mL)
Clc1cc2[nH]cc(-c3c[nH]cc3-c3c[nH]c4cc(Cl)c(Cl)cc34)c2cc1Cl [LYNAMICIN C] | 5.8 (≈ 2.52 µg/mL)
COC(=O)c1[nH]cc(-c2c[nH]c3ccc(Cl)cc23)c1-c1c[nH]c2ccc(Cl)cc12 [LYNAMICIN A] | 19 (≈ 8.06 µg/mL)
COC(=O)c1[nH]c(C(=O)OC)c(-c2c[nH]c3ccc(Cl)cc23)c1-c1c[nH]c2ccccc12 [LYNAMICIN E] | > 54

These compounds were tested on Enterococcus faecium (assay: Antibacterial activity against vancomycin-resistant Enterococcus faecium ATCC 700221 after 14 to 16 hrs by serial microbroth dilution method).
Format: functional
Method in brief: as §2

Compound | MIC [µM]
COC(=O)c1[nH]c(C(=O)OC)c(-c2c[nH]c3ccc(Cl)cc23)c1-c1c[nH]c2ccc(Cl)cc12 [LYNAMICIN D] | 17 (≈ 8.2 µg/mL)
COC(=O)c1[nH]cc(-c2c[nH]c3cc(Cl)c(Cl)cc23)c1-c1c[nH]c2ccc(Cl)cc12 [LYNAMICIN B] | 4.4 (≈ 2.02 µg/mL)
Clc1cc2[nH]cc(-c3c[nH]cc3-c3c[nH]c4cc(Cl)c(Cl)cc34)c2cc1Cl [LYNAMICIN C] | 4.6 (≈ 2 µg/mL)
COC(=O)c1[nH]cc(-c2c[nH]c3ccc(Cl)cc23)c1-c1c[nH]c2ccc(Cl)cc12 [LYNAMICIN A] | 19 (≈ 8.06 µg/mL)
COC(=O)c1[nH]c(C(=O)OC)c(-c2c[nH]c3ccc(Cl)cc23)c1-c1c[nH]c2ccccc12 [LYNAMICIN E] | > 54

The compounds below were run on Haemophilus influenzae (assay: Antibacterial activity against Haemophilus influenzae ATCC […] after 14 to 16 hrs).
Format: functional
Method in brief: (§4)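 Serial microbroth dilution (NCCLS) in Haemophilus Test Medium in a CO2 incubator. Final inoculum about 5 × 10^5 cfu/mL, 35 °C for 14-16 h. MIC is the lowest drug concentration preventing visible growth.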

Compound | MIC [µM]
COC(=O)c1[nH]c(C(=O)OC)c(-c2c[nH]c3ccc(Cl)cc23)c1-c1c[nH]c2ccc(Cl)cc12 [LYNAMICIN D] | 10 (≈ 4.82 µg/mL)
COC(=O)c1[nH]cc(-c2c[nH]c3cc(Cl)c(Cl)cc23)c1-c1c[nH]c2ccc(Cl)cc12 [LYNAMICIN B] | 4.4 (≈ 2.02 µg/mL)
Clc1cc2[nH]cc(-c3c[nH]cc3-c3c[nH]c4cc(Cl)c(Cl)cc34)c2cc1Cl [LYNAMICIN C] | 9.2 (≈ 4 µg/mL)
COC(=O)c1[nH]cc(-c2c[nH]c3ccc(Cl)cc23)c1-c1c[nH]c2ccc(Cl)cc12 [LYNAMICIN A] | 38 (≈ 16.1 µg/mL)
COC(=O)c1[nH]c(C(=O)OC)c(-c2c[nH]c3ccc(Cl)cc23)c1-c1c[nH]c2ccccc12 [LYNAMICIN E] | > 72

These compounds were tested on Haemophilus influenzae (assay: Antibacterial activity against Haemophilus influenzae ATCC 49766 after 14 to 16 hrs).
Format: functional
Method in brief: as §4

Compound | MIC [µM]
COC(=O)c1[nH]c(C(=O)OC)c(-c2c[nH]c3ccc(Cl)cc23)c1-c1c[nH]c2ccc(Cl)cc12 [LYNAMICIN D] | 17 (≈ 8.2 µg/mL)
COC(=O)c1[nH]cc(-c2c[nH]c3cc(Cl)c(Cl)cc23)c1-c1c[nH]c2ccc(Cl)cc12 [LYNAMICIN B] | 13 (≈ 5.96 µg/mL)
Clc1cc2[nH]cc(-c3c[nH]cc3-c3c[nH]c4cc(Cl)c(Cl)cc34)c2cc1Cl [LYNAMICIN C] | 15 (≈ 6.53 µg/mL)
COC(=O)c1[nH]cc(-c2c[nH]c3ccc(Cl)cc23)c1-c1c[nH]c2ccc(Cl)cc12 [LYNAMICIN A] | 28 (≈ 11.9 µg/mL)
COC(=O)c1[nH]c(C(=O)OC)c(-c2c[nH]c3ccc(Cl)cc23)c1-c1c[nH]c2ccccc12 [LYNAMICIN E] | > 72

The compounds below were run on Escherichia coli (assay: Antibacterial activity against Escherichia coli imp permeable mutant after 14 to 16 hrs by serial microbroth dilution method).
Format: functional
Method in brief: as §2

Compound | MIC [µM]
COC(=O)c1[nH]c(C(=O)OC)c(-c2c[nH]c3ccc(Cl)cc23)c1-c1c[nH]c2ccc(Cl)cc12 [LYNAMICIN D] | > 67
COC(=O)c1[nH]cc(-c2c[nH]c3cc(Cl)c(Cl)cc23)c1-c1c[nH]c2ccc(Cl)cc12 [LYNAMICIN B] | 13 (≈ 5.96 µg/mL)
Clc1cc2[nH]cc(-c3c[nH]cc3-c3c[nH]c4cc(Cl)c(Cl)cc34)c2cc1Cl [LYNAMICIN C] | 15 (≈ 6.53 µg/mL)
COC(=O)c1[nH]cc(-c2c[nH]c3ccc(Cl)cc23)c1-c1c[nH]c2ccc(Cl)cc12 [LYNAMICIN A] | 16 (≈ 6.79 µg/mL)
COC(=O)c1[nH]c(C(=O)OC)c(-c2c[nH]c3ccc(Cl)cc23)c1-c1c[nH]c2ccccc12 [LYNAMICIN E] | > 72

The compounds below were run on Herpesviridae sp. (assay: Antiviral activity against HSV).
Format: functional, organism-based

Compound | IC50 [µg/mL]
COC(=O)c1[nH]c(C(=O)OC)c(-c2c[nH]c3ccccc23)c1-c1c[nH]c2ccccc12 [LYCOGARUBIN C] | 17.2 (≈ 41.6 µM)
O=C(O)c1[nH]c(C(=O)O)c(-c2c[nH]c3ccccc23)c1-c1c[nH]c2ccccc12 [LYCOGALIC ACID A] | 17.2 (≈ 44.6 µM)
